Measured values from ChEMBL document CHEMBL4359929, “Piperidine and piperazine inhibitors of fatty acid amide hydrolase targeting excitotoxic pathology” (Bioorg Med Chem, 2019).
pIC50: −log10 of the molar value. The source made the active and inactive calls. No cut-off for these calls is given here.

Legend:
[1] = target: T1, Fatty-acid amide hydrolase 1 (Homo sapiens) (UniProt O00519); experiment: Inhibition of human recombinant MBP-tagged FAAH expressed in Escherichia coli cells at 1 uM using AAMCA as substrate incubated for 15 mins followed by substrate addition and measured after every 20 mins for 4 hrs by fluorescence based assay relative to control
T1 sequence (whole entry): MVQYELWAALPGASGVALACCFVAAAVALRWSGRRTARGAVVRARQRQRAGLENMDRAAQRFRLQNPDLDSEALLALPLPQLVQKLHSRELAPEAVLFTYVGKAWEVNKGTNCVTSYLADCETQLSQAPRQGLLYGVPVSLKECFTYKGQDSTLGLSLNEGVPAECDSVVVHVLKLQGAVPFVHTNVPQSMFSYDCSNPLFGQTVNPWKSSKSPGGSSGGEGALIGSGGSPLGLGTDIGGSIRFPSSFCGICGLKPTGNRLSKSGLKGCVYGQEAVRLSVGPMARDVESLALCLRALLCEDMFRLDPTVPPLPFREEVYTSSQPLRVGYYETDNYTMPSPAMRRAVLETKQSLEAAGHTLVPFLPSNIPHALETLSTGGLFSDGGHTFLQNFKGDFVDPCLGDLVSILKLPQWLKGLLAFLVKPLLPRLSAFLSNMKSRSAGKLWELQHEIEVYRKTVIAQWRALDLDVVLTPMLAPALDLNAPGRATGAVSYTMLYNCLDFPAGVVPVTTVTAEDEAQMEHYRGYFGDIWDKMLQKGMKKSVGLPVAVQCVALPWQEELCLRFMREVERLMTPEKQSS
In short: (§1)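 Fluorescent FAAH assay with arachidonoyl 7-amino-4-methylcoumarin amide as substrate; compound tested at a single concentration of 1 µM; percent inhibition reported.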

[2] = target: T2, Fatty-acid amide hydrolase 1 (Rattus norvegicus) (UniProt P97612); experiment: Inhibition of rat recombinant His/GST-tagged FAAH expressed in Escherichia coli cells at 1 uM using AAMCA as substrate incubated for 15 mins followed by substrate addition and measured after every 20 mins for 4 hrs by fluorescence based assay relative to control; in short: as §1
T2 sequence (whole entry): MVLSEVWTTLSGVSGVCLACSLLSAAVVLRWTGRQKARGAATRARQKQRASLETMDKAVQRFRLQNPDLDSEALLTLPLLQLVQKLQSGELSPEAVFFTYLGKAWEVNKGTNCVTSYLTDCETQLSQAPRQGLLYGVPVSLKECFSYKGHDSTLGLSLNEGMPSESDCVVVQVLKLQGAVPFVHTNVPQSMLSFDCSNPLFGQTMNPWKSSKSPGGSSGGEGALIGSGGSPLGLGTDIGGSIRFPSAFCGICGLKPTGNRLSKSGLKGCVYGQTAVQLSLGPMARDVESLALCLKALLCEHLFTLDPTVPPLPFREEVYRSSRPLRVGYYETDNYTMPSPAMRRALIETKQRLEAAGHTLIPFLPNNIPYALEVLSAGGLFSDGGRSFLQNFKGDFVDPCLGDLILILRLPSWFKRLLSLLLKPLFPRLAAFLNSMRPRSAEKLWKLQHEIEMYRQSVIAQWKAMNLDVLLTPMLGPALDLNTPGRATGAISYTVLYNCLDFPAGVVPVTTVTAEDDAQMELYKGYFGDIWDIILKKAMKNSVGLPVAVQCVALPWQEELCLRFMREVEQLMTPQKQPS

[3] = target: Cannabinoid receptor 1 (Rattus norvegicus) (UniProt P20272); experiment: Displacement of [3H]CP55940 from CB1 receptor in rat brain by competition-equilibrium binding analysis; format: tissue-based
In short: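 Rat brain membranes as CB1 source; competition-equilibrium binding against [3H]CP-55,940.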
Target sequence in this assay (P20272 whole entry): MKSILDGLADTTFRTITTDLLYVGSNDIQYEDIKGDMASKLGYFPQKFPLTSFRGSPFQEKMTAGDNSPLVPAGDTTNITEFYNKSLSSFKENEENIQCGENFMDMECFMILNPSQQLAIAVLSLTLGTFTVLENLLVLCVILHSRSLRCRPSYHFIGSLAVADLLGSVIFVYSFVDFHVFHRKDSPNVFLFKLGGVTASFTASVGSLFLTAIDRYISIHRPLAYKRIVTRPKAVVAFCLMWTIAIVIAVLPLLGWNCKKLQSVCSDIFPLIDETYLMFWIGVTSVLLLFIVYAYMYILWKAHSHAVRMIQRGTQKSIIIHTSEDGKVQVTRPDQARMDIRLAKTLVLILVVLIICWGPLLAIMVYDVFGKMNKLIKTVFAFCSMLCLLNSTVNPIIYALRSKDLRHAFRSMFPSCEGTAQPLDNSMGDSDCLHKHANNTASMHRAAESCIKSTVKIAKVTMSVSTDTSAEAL

[4] = target: Cannabinoid receptor 2 (Mus musculus) (UniProt P47936); experiment: Displacement of [3H]CP55940 from mouse CB2 receptor expressed in HEK293 cells by competition-equilibrium binding analysis; format: cell-based
Chain of Cannabinoid receptor 2 (Mus musculus) (P47936 whole entry): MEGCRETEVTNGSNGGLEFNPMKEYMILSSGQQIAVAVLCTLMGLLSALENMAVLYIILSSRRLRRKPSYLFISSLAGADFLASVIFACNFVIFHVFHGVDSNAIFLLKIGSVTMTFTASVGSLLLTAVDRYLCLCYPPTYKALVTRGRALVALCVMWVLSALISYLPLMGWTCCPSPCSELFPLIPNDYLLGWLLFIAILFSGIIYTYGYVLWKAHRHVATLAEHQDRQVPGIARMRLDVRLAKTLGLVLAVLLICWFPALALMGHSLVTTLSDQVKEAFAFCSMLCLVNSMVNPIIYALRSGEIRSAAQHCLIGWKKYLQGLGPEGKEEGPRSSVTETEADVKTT
In short: (§2)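 HEK293 cell membranes expressing mouse or human CB2; competition-equilibrium binding against [3H]CP-55,940.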

[5] = target: Cannabinoid receptor 2 (Homo sapiens) (UniProt P34972); experiment: Displacement of [3H]CP55940 from human CB2 receptor expressed in HEK293 cells by competition-equilibrium binding analysis; format: cell-based; in short: as §2
Chain of Cannabinoid receptor 2 (Homo sapiens) (P34972 whole entry): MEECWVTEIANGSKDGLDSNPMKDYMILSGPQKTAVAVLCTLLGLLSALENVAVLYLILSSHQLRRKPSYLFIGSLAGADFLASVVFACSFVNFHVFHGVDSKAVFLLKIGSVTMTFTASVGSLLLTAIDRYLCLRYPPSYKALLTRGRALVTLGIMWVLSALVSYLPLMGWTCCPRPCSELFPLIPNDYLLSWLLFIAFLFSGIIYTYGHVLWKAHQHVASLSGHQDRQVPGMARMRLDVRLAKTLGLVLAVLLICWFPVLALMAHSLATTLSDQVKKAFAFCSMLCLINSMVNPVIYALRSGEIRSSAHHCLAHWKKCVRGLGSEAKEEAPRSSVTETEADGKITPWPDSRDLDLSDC

[6] = target: Cannabinoid receptor 1 (Rattus norvegicus) (UniProt P20272); experiment: Displacement of [3H]CP55940 from CB1 receptor in rat brain by competition-equilibrium binding analysis
Target sequence in this assay (P20272 whole entry, looked up): as the sequence (P20272 whole entry) above

[7] = target: T3, Fatty-acid amide hydrolase 1 (Homo sapiens, UniProt O00519); experiment: Inhibition of human recombinant MBP-tagged FAAH expressed in Escherichia coli cells using AAMCA as substrate incubated for 15 mins followed by substrate addition and measured after every 20 mins for 4 hrs by fluorescence based assay
T3 sequence (O00519 whole entry): T1 sequence (whole entry)
In short: (§3)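 Fluorescent enzyme assay in throughput format. Human recombinant FAAH or purified rat FAAH used arachidonoyl 7-amino-4-methylcoumarin amide as substrate; human recombinant MGL was run by a similar fluorometric procedure.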

[8] = target: T4, Fatty-acid amide hydrolase 1 (Rattus norvegicus, UniProt P97612); experiment: Inhibition of rat recombinant His/GST-tagged FAAH expressed in Escherichia coli cells using AAMCA as substrate incubated for 15 mins followed by substrate addition and measured after every 20 mins for 4 hrs by fluorescence based assay; in short: as §3
T4 sequence (P97612 whole entry): T2 sequence (whole entry)

Monoglyceride lipase = target: T5, Monoglyceride lipase (Homo sapiens, UniProt Q99685); experiment: Inhibition of human recombinant His-tagged MGL expressed in Escherichia coli BL21 DE3 cells using AHMMCE as substrate preincubated with enzyme for 15 mins followed by substrate addition and measured after every 15 mins for 3 hrs by fluorescence based assay; in short: as §3
T5 sequence (Q99685 whole entry): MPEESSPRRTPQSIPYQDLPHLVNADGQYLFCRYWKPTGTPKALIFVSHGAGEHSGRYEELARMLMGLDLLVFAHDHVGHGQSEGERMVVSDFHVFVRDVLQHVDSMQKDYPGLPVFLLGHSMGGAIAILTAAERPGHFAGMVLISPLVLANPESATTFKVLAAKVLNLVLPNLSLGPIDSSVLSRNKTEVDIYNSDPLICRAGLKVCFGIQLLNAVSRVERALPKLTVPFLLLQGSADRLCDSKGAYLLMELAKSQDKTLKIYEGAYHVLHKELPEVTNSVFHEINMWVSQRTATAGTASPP

[9] = Stability in human liver microsomes assessed as half life; format: ADME, Microsome
In short: (§4)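 Stability assessed as half-life in human, rat and mouse plasma and gastric fluid, and in human, rat and mouse liver microsomal preparations.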

[10] = Stability in rat liver microsomes assessed as half life; format: ADME, Microsome; in short: as §4
[11] = Stability in mouse liver microsomes assessed as half life; format: ADME, Microsome; in short: as §4
[12] = Stability in human plasma assessed as half life; format: ADME, cell-free; in short: as §4
[13] = Stability in rat plasma assessed as half life; format: ADME, cell-free; in short: as §4
[14] = Stability in mouse plasma assessed as half life; format: ADME, cell-free; in short: as §4
[15] = Stability in human gastric fluid assessed as half life; format: ADME, tissue-based, Gastric juice; in short: as §4
[16] = Stability in rat gastric fluid assessed as half life; format: ADME, tissue-based, Gastric juice; in short: as §4
[17] = Stability in mouse gastric fluid assessed as half life; format: ADME, tissue-based, Gastric juice; in short: as §4
[18] = Drug concentration in plasma (unknown origin) at 2 mg/kg, iv measured after 15 mins; format: ADME, organism-based
In short: (§5)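 Cassette pharmacokinetics: compounds given together at 2 mg/kg iv; brain and plasma levels (µg/mL) measured at 15 min.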

[19] = Drug concentration in brain (unknown origin) at 2 mg/kg, iv measured after 15 mins; format: ADME, organism-based; conditions: read-out: Ct; in short: as §5
Homo sapiens [20] = organism: Homo sapiens; experiment: Selectivity ratio of IC50 for human recombinant His-tagged MGL expressed in Escherichia coli BL21 DE3 cells to IC50 for human recombinant MBP-tagged FAAH expressed in Escherichia coli cells by fluorescence based assay
Homo sapiens [21] = organism: Homo sapiens; experiment: Selectivity ratio of IC50 for human full length ABHD6 expressed in Escherichia coli cells to IC50 for human recombinant MBP-tagged FAAH expressed in Escherichia coli cells by fluorescence based assay
[22] = Selectivity ratio of IC50 for human recombinant His-tagged MGL expressed in Escherichia coli BL21 DE3 cells to IC50 for rat recombinant His/GST-tagged FAAH expressed in Escherichia coli cells by fluorescence based assay
[23] = Selectivity ratio of IC50 for human full length ABHD6 expressed in Escherichia coli cells to IC50 for rat recombinant His/GST-tagged FAAH expressed in Escherichia coli cells by fluorescence based assay

SMILES	inhibition [1]	inhibition [2]	Activity [3]	Activity [4]	Activity [5]	Activity [6]	pIC50 [7]	pIC50 [8]	pIC50 (Monoglyceride lipase)	half-life [9]	half-life [10]	half-life [11]	half-life [12]	half-life [13]	half-life [14]	half-life [15]	Ratio IC50 (Homo sapiens [20])	Ratio IC50 (Homo sapiens [21])	Ratio IC50 [22]	Ratio IC50 [23]	also measured
C[C@H]1CN(c2ccccc2)CCN1C(=O)Oc1cccc(N2CCS(=O)(=O)CC2)c1	inactive	inactive	inactive	inactive	inactive	inactive															
O=C(Oc1cccc(N2CCS(=O)(=O)CC2)c1)N1CCC(c2ccc(OCCF)cc2)CC1			inactive	inactive	inactive	inactive	7.67	8.26	< 6.00	15 to 25 min	15 to 25 min	15 to 25 min	> 60 min	> 60 min	> 60 min	> 60 min	> 1000	> 1000	> 1000	> 1000	half-life [16]: > 60 min; half-life [17]: > 60 min; concentration at 0.25 h [18]: 388 ng/mL; concentration at 0.25 h [19]: 909 ng/mL
O=C(Oc1cccc(N2CCS(=O)(=O)CC2)c1)N1CCN(c2ccnnc2)CC1	inactive	inactive	inactive	inactive	inactive	inactive			< 6.00								> 1000	> 1000	> 1000	> 1000	
O=C(Oc1cccc(N2CCS(=O)(=O)CC2)c1)N1CCC(c2ccc(F)cc2)CC1			inactive	inactive	inactive	inactive	8.00	8.64	< 6.00	15 to 25 min	15 to 25 min	15 to 25 min	> 60 min	> 60 min	> 60 min	> 60 min	> 1000	> 1000	> 1000	> 1000	half-life [16]: > 60 min; half-life [17]: > 60 min; concentration at 0.25 h [18]: 474 ng/mL; concentration at 0.25 h [19]: 1230 ng/mL
O=C(Oc1cccc(N2CCS(=O)(=O)CC2)c1)N1C[C@@H]2C[C@H]1CN2c1ccc(F)cc1	67%		inactive	inactive	inactive	inactive		6.47	< 6.00								> 1000	> 1000	> 1000	> 1000	
